Test results: ChEMBL document CHEMBL1132144, “Synthesis of 9-O-substituted derivatives of 9-hydroxy-5, 6-dimethyl-6H-pyrido[4,3-b]carbazole-1-carboxylic acid (2-(dimethylamino)ethyl)amide and their 10- and 11-methyl analogues with improved antitumor activity” (J Med Chem, 1999)

Columns and labels:
L1210 = assay: Inhibition of murine L1210 leukemia cell proliferation measured by the MTT assay; assay type: functional, cell-based; details: Mus musculus
Method in brief: (§1)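 Murine L1210 leukemia and B16 melanoma cells were grown in RPMI 1640 with 10% fetal calf serum, 2 mM L-glutamine, penicillin/streptomycin and 10 mM HEPES (pH 7.4). Cells were exposed to nine serial drug dilutions in triplicate for about four doubling times (L1210 48 h, B16 96 h), then read by microculture tetrazolium (MTT) assay. IC50 is the concentration halving optical density versus untreated controls, averaged over ≥2 independent experiments.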

Mus musculus [1] = assay: Long-term survivors among 7 mice infected with B16 melanoma, scored on day 90 at 20 mg/kg dose on day 1; assay type: functional
Mus musculus [2] = assay: Percent median survival time of mice injected with B16 melanoma, at a intraperitoneal compound dose of 40 mg/kg
Mus musculus [3] = assay: Percent median survival time of mice injected with P388 leukemia, at a subcutaneous compound dose of 20 mg/kg; assay type: functional
B16 = assay: Inhibition of murine B16 melanoma cell proliferation measured by the MTT assay; assay type: functional, cell-based; details: Mus musculus; method in brief: as §1
Mus musculus [4] = assay: Percent median survival time of mice injected with P388 leukemia, at a subcutaneous compound dose of 10 mg/kg; assay type: functional
Mus musculus [5] = assay: Long-term survivors among 7 mice infected with P388 leukemia, scored on day 60 at 20 mg/kg dose on day 1; assay type: functional
Method in brief: (§2)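 B6D2F1 mice in groups of 6–7 received 10^6 P388 cells ip on day 0. Dihydrochloride salts dissolved in water were injected iv on day 1 or on days 1, 5 and 9, at three doses and then five. Read-outs were % T/C (median survival treated/control × 100) and long-term survivors on day 60, both at the optimal dose (no toxic death, weight loss <20%).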

Mus musculus [6] = assay: Percent median survival time of mice injected with B16 melanoma, at a intraperitoneal compound dose of 20 mg/kg
Mus musculus [7] = assay: Percent median survival time of mice intraperitoneally injected with P388 leukemia was determined from tested at 160 mg/kg at day1 dose to that of control; assay type: functional
Method in brief: (§3)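 P388 leukemia in B6D2F1 mice (groups of 6–7), 10^6 cells inoculated ip on day 0. Dihydrochloride salts were dissolved in water and given iv on day 1 or on days 1, 5, 9. Three doses were tested, then five if active. %T/C = median survival treated/control × 100, reported at the optimal dose (no toxic death, weight loss <20%), from one or two representative experiments.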

Mus musculus [8] = assay: Percent median survival time of mice intraperitoneally injected with P388 leukemia was determined from tested at 80 mg/kg at day1,5,9 dose to that of control; assay type: functional; details: route intraperitoneal; method in brief: as §3
Mus musculus [9] = assay: Long-term survivors among 6 mice infected with P388 leukemia, scored on day 60 at 160 mg/kg dose; assay type: functional
Method in brief: (§4)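 B6D2F1 mice in groups of 6–7 were inoculated ip on day 0 with 10^6 P388 cells. Dihydrochloride salts were dissolved in water and given iv on day 1 or on days 1, 5 and 9. Doses ranged from a low nontoxic dose to a toxic one. Long-term survivors were counted at day 60.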

Mus musculus [10] = assay: Long-term survivors among 6 mice infected with P388 leukemia, scored on day 60 at 80 mg/kg dose; assay type: functional; method in brief: as §4
Mus musculus [11] = assay: Percent median survival time of mice injected with B16 melanoma, at a intraperitoneal compound dose of 10 mg/kg
Mus musculus [12] = assay: Percent median survival time of mice injected with P388 leukemia, at a subcutaneous compound dose of 10 mg/kg on day 1; assay type: functional
Mus musculus [13] = assay: Long-term survivors among 7 mice infected with B16 melanoma, scored on day 90 at 10 mg/kg dose on day 1; assay type: functional
Mus musculus [14] = assay: Percent median survival time of mice injected with P388 leukemia, at a subcutaneous compound dose of 10 mg/kg on day 1, 5, 9; assay type: functional
Mus musculus [15] = assay: Long-term survivors among 7 mice infected with P388 leukemia, scored on day 60 at 10 mg/kg dose on day 1; assay type: functional; method in brief: as §2
Mus musculus [16] = species: Mus musculus; assay: Long-term survivors among 14 mice infected with B16 melanoma, scored on day 90 at optimal dose on days 1-9
Mus musculus [17] = assay: Percent median survival time of mice injected with P388 leukemia, at a intravenous compound dose of 40 mg/kg
Mus musculus [18] = assay: Long-term survivors among 14 mice infected with P388 leukemia, scored on day 60 at 40 mg/kg dose on day 1; assay type: functional; method in brief: as §4
Mus musculus [19] = assay: Percent median survival time of mice injected with P388 leukemia, at a intravenous compound dose of 320 mg/kg
Mus musculus [20] = assay: Long-term survivors among 14 mice infected with P388 leukemia, scored on day 60 at 320 mg/kg dose on day 1; assay type: functional; method in brief: as §4
Mus musculus [21] = assay: Percent median survival time of mice injected with P388 leukemia, at a intravenous compound dose of 80 mg/kg
Mus musculus [22] = species: Mus musculus; assay: Long-term survivors among 14 mice infected with B16 melanoma, scored on day 90 at optimal dose on days 1-9; remark: listed apart in the source
Mus musculus [23] = assay: Long-term survivors among 7 mice infected with P388 leukemia, scored on day 90 at 10 mg/kg dose; assay type: functional
Mus musculus [24] = assay: Percent median survival time of mice intraperitoneally injected with P388 leukemia was determined from tested at 40 mg/kg at day1 dose to that of control; assay type: functional; details: route intraperitoneal; method in brief: as §3
Mus musculus [25] = assay: Percent median survival time of mice intraperitoneally injected with P388 leukemia was determined from tested at 40 mg/kg at day1,5,9 dose to that of control; assay type: functional; details: route intraperitoneal; method in brief: as §3
Mus musculus [26] = assay: Long-term survivors among 6 mice infected with P388 leukemia, scored on day 60 at 40 mg/kg dose on day 1, 5, 9; assay type: functional; method in brief: as §4
Mus musculus [27] = assay: Long-term survivors among 6 mice infected with P388 leukemia, scored on day 60 at 40 mg/kg dose on day 1; assay type: functional; method in brief: as §4
Mus musculus [28] = assay: Percent median survival time of mice injected with B16 melanoma, at a intraperitoneal compound dose of 5 mg/kg
Mus musculus [29] = assay: Percent median survival time of mice injected with P388 leukemia, at a intravenous compound dose of 60 mg/kg
Mus musculus [30] = assay: Long-term survivors among 6 mice infected with P388 leukemia, scored on day 60 at 60 mg/kg dose on day 1; assay type: functional; method in brief: as §4
Mus musculus [31] = assay: Long-term survivors among 6 mice infected with B16 melanoma, scored on day 90 at 10 mg/kg dose
Mus musculus [32] = assay: Long-term survivors among 6 mice infected with P388 leukemia, scored on day 60 at 40 mg/kg dose; assay type: functional; method in brief: as §4
Mus musculus [33] = assay: Long-term survivors among 6 mice infected with P388 leukemia, scored on day 60 at 20 mg/kg dose; assay type: functional; method in brief: as §4
Mus musculus [34] = assay: Percent median survival time of mice intraperitoneally injected with P388 leukemia was determined from tested at 20 mg/kg at day1,5,9 dose to that of control; assay type: functional; details: route intravenous; method in brief: as §3

SMILES	IC50 (L1210) [nM]	IC50 (B16) [nM]	T/C (Mus musculus [11]) [%]	T/C (Mus musculus [12]) [%]	LTS (Mus musculus [13])	T/C (Mus musculus [14]) [%]	LTS (Mus musculus [15])	also measured
Cc1c2ccnc(C(=O)NCCN(C)C)c2cc2c3cc(OC(=O)NCCCC(=O)OCc4ccccc4)ccc3n(C)c12	304	29.4						LTS (Mus musculus [1]): 0; T/C (Mus musculus [2]): 96%; T/C (Mus musculus [3]): 103%; T/C (Mus musculus [4]): 93%; LTS (Mus musculus [5]): 0
Cc1c2ccnc(C(=O)NCCN(C)C)c2cc2c3cc(OC(=O)N4CCOCC4)ccc3n(C)c12	646	1770						T/C (Mus musculus [6]): 139%; T/C (Mus musculus [7]): 149%; T/C (Mus musculus [8]): 196%; LTS (Mus musculus [9]): 0; LTS (Mus musculus [10]): 0
CCCCCCCCC(=O)Oc1ccc2c(c1)c1cc3c(C(=O)NCCN(C)C)nccc3c(C)c1n2C	31.1	20.8	160	131	0	147	0	
CCCCCCCCCCCCCC(=O)Oc1ccc2c(c1)c1cc3c(C(=O)NCCN(C)C)nccc3c(C)c1n2C	215	195	166					LTS (Mus musculus [16]): 1; T/C (Mus musculus [4]): 153%; T/C (Mus musculus [17]): 176%; LTS (Mus musculus [18]): 0
CCCCCCCCCCCCNC(=O)Oc1ccc2c(c1)c1cc3c(C(=O)NCCN(C)C)nccc3c(C)c1n2C	809	2300		104	0	107	0	T/C (Mus musculus [2]): 133%
Cc1c2ccnc(C(=O)NCCN(C)C)c2cc2c3cc(OC(=O)CCCCCC(=O)O)ccc3n(C)c12	3.7	3.2	246					T/C (Mus musculus [19]): >600%; LTS (Mus musculus [20]): 5; T/C (Mus musculus [21]): >600%; LTS (Mus musculus [22]): 1
Cc1c2ccnc(C(=O)NCCN(C)C)c2cc2c3cc(OC(=O)N4CCC(N5CCCCC5)CC4)ccc3n(C)c12	696	2690	161					LTS (Mus musculus [23]): 0; T/C (Mus musculus [24]): 133%; T/C (Mus musculus [25]): 169%; LTS (Mus musculus [26]): 0; LTS (Mus musculus [27]): 0
Cc1c2ccnc(C(=O)NCCN(C)C)c2cc2c3cc(OC(=O)Cc4ccccc4)ccc3n(C)c12	26.7	22.3		125	0	157	0	T/C (Mus musculus [28]): 147%
CC(=O)Oc1ccc2c(c1)c1cc3c(C(=O)NCCN(C)C)nccc3c(C)c1n2C	5.1	6.1	182					LTS (Mus musculus [26]): 0; T/C (Mus musculus [29]): 214%; LTS (Mus musculus [30]): 1; T/C (Mus musculus [17]): 275%; LTS (Mus musculus [31]): 0
COc1ccc2c(c1)c1cc3c(C(=O)NCCN(C)C)nccc3c(C)c1n2C	551	334	126					LTS (Mus musculus [23]): 0; T/C (Mus musculus [24]): 94%; LTS (Mus musculus [32]): 0; LTS (Mus musculus [33]): 0; T/C (Mus musculus [34]): 96%
